Source: ChEMBL document CHEMBL2034969, “Bioactive carbazole alkaloids from Clausena wallichii roots” (J Nat Prod, 2012)
In brackets after ≈: the same amount, converted by molar mass. Activity calls are given as the source filed them. The rule behind the calls is not given here.

Experiments:
Salmonella typhimurium = test: Antibacterial activity against Salmonella typhimurium TISTR 292 by broth dilution method; type: functional, Salmonella enterica subsp. enterica serovar Typhimurium
Procedure, shortened: (§1)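 MIC found by 2-fold serial dilution in Mueller Hinton broth following CLSI (2002) recommendations. Test substances dissolved in DMSO. Vancomycin and gentamycin run as reference drugs.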

Staphylococcus aureus [1] = test: Antibacterial activity against methicillin-resistant Staphylococcus aureus SK1 by broth dilution method; type: functional
Staphylococcus aureus [2] = test: Antibacterial activity against Staphylococcus aureus TISTR 1466 by broth dilution method; type: functional; procedure, shortened: as §1
Escherichia coli = test: Antibacterial activity against Escherichia coli TISTR 780 by broth dilution method; type: functional; procedure, shortened: as §1
MCF7 = test: Cytotoxicity against human MCF7 cells by resazurin reduction assay; type: functional, cell-based
KB = test: Cytotoxicity against human KB cells by resazurin reduction assay; type: functional, cell-based
NCI-H187 = test: Cytotoxicity against human NCI-H187 cells by resazurin reduction assay; type: functional, cell-based
[3] = Homo sapiens, MCF7, read-out: IC50
[4] = Homo sapiens, NCI-H187, read-out: IC50
[5] = Salmonella enterica subsp. enterica serovar Typhimurium
[6] = Homo sapiens, KB, read-out: IC50

Row | Compound | MIC (Salmonella typhimurium; Salmonella enterica) [µg/mL] | MIC (Staphylococcus aureus [1]) | MIC (Staphylococcus aureus [2]) | MIC (Escherichia coli) | IC50 (MCF7; mcf7) | IC50 (KB; kb) | IC50 (NCI-H187; nci-h187) | IC50 (MCF7; [3]) [µM] | IC50 (NCI-H187; [4]) [µM] | MIC (Salmonella typhimurium; [5]) | IC50 (KB; [6]) [µM]
1 | COc1ccc2c(c1)[nH]c1cc(OC)c(O)cc12 [CLAUSENAWALLINE D] | 128 (≈ 526 µM) | inactive | inactive | 128 µg/mL (≈ 526 µM) | – | – | – | – | – | – | –
2 | Cc1cc2c([nH]c3ccc4c(c32)C=CC(C)(C)O4)c2c1OC(C)(C)C=C2 [CLAUSENAWALLINE C] | 128 (≈ 371 µM) | inactive | inactive | 128 µg/mL (≈ 371 µM) | Not Active | Not Active | Not Active | – | – | – | –
3 | CN[C@H](CC(C)C)C(=O)N[C@H]1C(=O)N[C@@H](CC(N)=O)C(=O)N[C@H]2C(=O)N[C@H]3C(=O)N[C@H](C(=O)N[C@H](C(=O)O)c4cc(O)cc(O)c4-c4cc3ccc4O)[C@H](O)c3ccc(c(Cl)c3)Oc3cc2cc(c3O[C@@H]2O[C@H](CO)[C@@H](O)[C@H](O)[C@H]2O[C@H]2C[C@](C)(N)[C@H](O)[C@H](C)O2)Oc2ccc(cc2Cl)[C@H]1O [VANCOMYCIN] | – | – | 0.25 µg/mL (≈ 0.173 µM) | – | – | – | – | – | – | – | –
4 | COc1ccc2c(c1)[nH]c1c(CC=C(C)C)c(O)c(C=O)cc12 | 128 (≈ 414 µM) | inactive | inactive | 128 µg/mL (≈ 414 µM) | – | Not Active | – | 53.9 | 42.3 | – | –
5 | GENTAMICIN | – | – | – | 0.25 µg/mL | – | – | – | – | – | 0.125 µg/mL | –
6 | COc1cccc2c1C(=O)c1c(O)c3c(c(O)c1C2=O)C[C@@](O)(C(=O)CO)C[C@@H]3O[C@H]1C[C@H](N)[C@H](O)[C@H](C)O1 [DOXORUBICIN] | – | – | – | – | – | – | – | 16.8 | 0.1 | – | 1.7
7 | CC(C)=CCc1c(O)c(C=O)cc2c1[nH]c1ccccc12 [HEPTAPHYLLINE] | 128 (≈ 458 µM) | inactive | inactive | 128 µg/mL (≈ 458 µM) | – | – | – | 171 | 20.2 | – | 94.2
8 | COc1ccc2c(c1)[nH]c1cc(OC)c(C=O)cc12 [LANSINE] | – | inactive | inactive | 128 µg/mL (≈ 501 µM) | Not Active | Not Active | Not Active | – | – | inactive | –
9 | O=Cc1cc2c(cc1O)[nH]c1ccccc12 [MUKONAL] | 128 (≈ 606 µM) | 64 µg/mL (≈ 303 µM) | inactive | 128 µg/mL (≈ 606 µM) | Not Active | Not Active | Not Active | – | – | – | –
10 | COc1cc2[nH]c3ccccc3c2cc1C=O [GLYCOSININE] | 128 (≈ 568 µM) | 128 µg/mL (≈ 568 µM) | inactive | inactive | – | – | – | 111 | 18.2 | – | 103
11 | COC(=O)c1ccc2[nH]c3cc(OC)ccc3c2c1 [CLAUSINE C] | 128 (≈ 501 µM) | inactive | inactive | inactive | Not Active | Not Active | Not Active | – | – | – | –
12 | COc1ccc2c(c1)[nH]c1cc(O)c(C=O)cc12 | 128 (≈ 531 µM) | 128 µg/mL (≈ 531 µM) | inactive | inactive | – | – | – | 69.1 | 45.9 | – | 181
13 | CC(C)=CCc1c(O)c(C=O)cc2c1[nH]c1cc(O)ccc12 [7-HYDROXYHEPTAPHYLLINE] | 64 (≈ 217 µM) | 4 µg/mL (≈ 13.5 µM) | 8 µg/mL (≈ 27.1 µM) | 64 µg/mL (≈ 217 µM) | Not Active | – | – | – | 19.6 | – | 107
14 | COC(=O)c1ccc2[nH]c3ccccc3c2c1 | 128 (≈ 568 µM) | inactive | inactive | 128 µg/mL (≈ 568 µM) | – | – | – | 170 | 95.8 | – | 59.7
15 | COc1ccc2c(c1)[nH]c1ccc(C=O)cc12 [CLAUSZOLINE K] | – | 128 µg/mL (≈ 568 µM) | inactive | 128 µg/mL (≈ 568 µM) | Not Active | Not Active | Not Active | – | – | inactive | –
16 | Cc1c2ccncc2c(C)c2c1[nH]c1ccccc12 [ELLIPTECINE] | – | – | – | – | – | – | – | – | 3.1 | – | 5.2
17 | Cc1cc2c([nH]c3ccc4c(c32)C=CC(C)(C)O4)c(-c2c(O)c(C)cc3c2[nH]c2ccc4c(c23)C=CC(C)(C)O4)c1O [CLAUSENAWALLINE A] | 128 (≈ 230 µM) | 128 µg/mL (≈ 230 µM) | 64 µg/mL (≈ 115 µM) | inactive | – | – | – | – | – | – | –
18 | COc1cc2[nH]c3ccccc3c2cc1O | 128 (≈ 600 µM) | inactive | inactive | 128 µg/mL (≈ 600 µM) | – | – | – | 31.4 | 27.4 | – | 213
19 | Cc1cc2c([nH]c3ccccc32)c2c1OC(C)(C)C=C2 [GRINIMIBINE] | – | inactive | inactive | 128 µg/mL (≈ 486 µM) | – | – | – | 28.8 | 58.9 | inactive | 263
20 | COC(=O)c1cc2c(cc1OC)[nH]c1ccccc12 [CLAUSINE L] | 128 (≈ 501 µM) | inactive | inactive | 128 µg/mL (≈ 501 µM) | Not Active | Not Active | Not Active | – | – | – | –
21 | COC(=O)c1cc2c(cc1OC)[nH]c1cc(OC)ccc12 [CLAUSZOLINE C] | 128 (≈ 449 µM) | inactive | inactive | 128 µg/mL (≈ 449 µM) | Not Active | Not Active | Not Active | – | – | – | –
22 | COC(=O)c1cc2c([nH]c3ccccc32)c(O)c1-c1c(O)c(C=O)cc2c1[nH]c1cc(OC)ccc12 [CLAUSENAWALLINE F] | – | 64 µg/mL (≈ 133 µM) | 64 µg/mL (≈ 133 µM) | 128 µg/mL (≈ 266 µM) | – | – | – | 62.3 | 4.5 | inactive | 10.2
23 | COC(=O)c1cc2c(cc1O)[nH]c1ccccc12 [MUKONIDINE] | 32 (≈ 133 µM) | 64 µg/mL (≈ 265 µM) | 64 µg/mL (≈ 265 µM) | 128 µg/mL (≈ 531 µM) | – | Not Active | – | 205 | 134 | – | –
24 | COc1cc2[nH]c3ccc(O)c(-c4c(O)c(C)cc5c4[nH]c4ccc6c(c45)C=CC(C)(C)O6)c3c2cc1C [CLAUSENAWALLINE E] | 128 (≈ 254 µM) | 8 µg/mL (≈ 15.9 µM) | 8 µg/mL (≈ 15.9 µM) | 128 µg/mL (≈ 254 µM) | – | – | – | – | – | – | –
25 | CC1(C)C=Cc2c(ccc3[nH]c4cc(O)c(C=O)cc4c23)O1 [CLAURAILAS D] | 128 (≈ 436 µM) | 128 µg/mL (≈ 436 µM) | inactive | 64 µg/mL (≈ 218 µM) | – | – | – | 66.1 | 60.8 | – | 293
26 | COc1cc2[nH]c3c(CC=C(C)C)c(O)c(C=O)cc3c2c(-c2cc3c(cc2O)[nH]c2ccccc23)c1O [CLAUSENAWALLINE B] | 128 (≈ 253 µM) | 16 µg/mL (≈ 31.6 µM) | 8 µg/mL (≈ 15.8 µM) | 128 µg/mL (≈ 253 µM) | – | – | – | – | – | – | –
